These results are taken from ChEMBL document CHEMBL2146366, “Discovery of microsomal triglyceride transfer protein (MTP) inhibitors with potential for decreased active metabolite load compared to dirlotapide” (Bioorg Med Chem Lett, 2011).

The structures appear in SMILES notation.

Data set [1] in a line: Fraction unbound in human HepG2 cells by equilibrium dialysis. It is filed as ADME, cell-based. An outline of the steps: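 Protein binding was measured by equilibrium dialysis under the conditions of the apoB secretion assay in human HepG2 cells, to give unbound fraction.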
In general terms: Equilibrium dialysis compares concentrations on both sides of a semipermeable membrane.

The subject of data set [2] is Rattus norvegicus. In words: Antiobesity activity in high fat diet-induced obese Sprague-Dawley rat assessed as reduction of food intake at 10 mg/kg, po administered daily for 3 days relative to dirlotapide. It is filed as functional. Set-up: scale not given: the % may be the effect or the level left. A digest of the protocol: (§1)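 Male Sprague–Dawley rats (~300 g, n = 5 per group) were acclimatized for seven days to a high-fat diet (45% kcal from fat). They received three consecutive daily oral gavage doses 1.5 h before the dark cycle. Vehicle was SEDDS:H2O 10:90, with SEDDS made of Miglyol 812 10%, triacetin 30%, polysorbate 80 20% and Capmul MCM 30%. Food intake was recorded during dosing, and liver TG was measured afterwards, both against vehicle.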

Data set [3] concerns Rattus norvegicus. Nature of the data set: Antiobesity activity in high fat diet-induced obese Sprague-Dawley rat assessed as reduction in body weight at 10 mg/kg, po administered daily for 3 days relative to dirlotapide. It is filed as functional. The arrangement: scale not given: the % may be the effect or the level left.
Data set [4] concerns Rattus norvegicus. In words: Antiobesity activity in high fat diet-induced obese Sprague-Dawley rat assessed as reduction of triglyceride accumulation in liver at 10 mg/kg, po administered daily for 3 days relative to dirlotapide. It is filed as functional. The arrangement: scale not given: the % may be the effect or the level left. A digest of the protocol: as §1
The test system of data set [5] is Rattus norvegicus. Nature of the data set: Antiobesity activity in high fat diet-induced obese Sprague-Dawley rat assessed as reduction of triglyceride accumulation in liver at 10 mg/kg, po administered daily for 3 days relative to control. Type of data set: functional. The arrangement: scale not given: the % may be the effect or the level left. An outline of the steps: as §1

Data set [6] relates to Rattus norvegicus. In words: Antiobesity activity in high fat diet-induced obese Sprague-Dawley rat assessed as reduction in body weight at 10 mg/kg, po administered daily for 3 days relative to control. The arrangement: scale not given: the % may be the effect or the level left. Type of data set: functional.
Data set [7] relates to Rattus norvegicus. Nature of the data set: Antiobesity activity in high fat diet-induced obese Sprague-Dawley rat assessed as reduction of food intake at 10 mg/kg, po administered daily for 3 days relative to control. It is filed as functional. Set-up: scale not given: the % may be the effect or the level left. A digest of the protocol:
as §1

In turn, `CC(C)Oc1ccc(-c2ccccc2C(=O)Nc2ccc3cc(C(=O)N[C@H](C(=O)NCc4ccc(F)cc4)c4ccccc4)ccc3n2)cc1` registered a fraction unbound in data set [1] of 0.0061.
In the case of `CC(C)(CO)c1ccc(-c2ccccc2C(=O)Nc2ccc3cc(C(=O)N[C@H](C(=O)NCc4ccc(F)cc4)c4ccccc4)ccc3n2)cc1`, the unbound share (fraction unbound) in data set [1] was 0.0135.
The same measure, in the same setting: as for `CN(Cc1ccc(F)cc1)C(=O)[C@@H](NC(=O)c1ccc2nc(NC(=O)c3ccccc3-c3ccc(C(C)(C)CO)cc3)ccc2c1)c1ccccc1`, the figure is 0.023.
As for `CN(Cc1ccc(F)cc1)C(=O)[C@@H](NC(=O)c1ccc2nc(NC(=O)c3ccccc3-c3ccc(C(C)(C)C(=O)O)cc3)ccc2c1)c1ccccc1`, in data set [1], the free fraction (fraction unbound) was determined as 0.0088.
Consider `CNC(=O)[C@@H](NC(=O)c1cc2cc(NC(=O)c3ccccc3-c3ccc(C(F)(F)F)cc3)ccc2n1C)c1ccccc1`, for which the Activity turned out to be 43% with Rattus norvegicus [2]; 115% in the data set on Rattus norvegicus [3]; 112% in the data set with Rattus norvegicus [4]; 147% in the data set with Rattus norvegicus [5]; 106% in the data set with Rattus norvegicus [6]; 40% with Rattus norvegicus [7]. The free fraction (fraction unbound) in data set [1] came to 0.21.
On to `CC(CO)Oc1ccc(-c2ccccc2C(=O)Nc2ccc3cc(C(=O)N[C@H](C(=O)N(C)Cc4ccc(F)cc4)c4ccccc4)ccc3n2)cc1` (some centres not stated), for which, in data set [1], the free fraction (fraction unbound) came to 0.013.
With `Cn1c(C(=O)N[C@H](C(N)=O)c2ccccc2)cc2cc(NC(=O)c3ccccc3-c3ccc(C(F)(F)F)cc3)ccc21`, the Activity is 43% with Rattus norvegicus [2]; 115% in the data set with Rattus norvegicus [3]; 112% in the data set on Rattus norvegicus [4]; 87% in the data set with Rattus norvegicus [5]; 108% in the data set with Rattus norvegicus [6]; 37% in the data set on Rattus norvegicus [7]. The unbound share (fraction unbound) in data set [1] stood at 0.23.
For `CN(Cc1ccc(F)cc1)C(=O)[C@@H](NC(=O)c1ccc2nc(NC(=O)c3ccccc3-c3ccc(OC(C)(C)C)cc3)ccc2c1)c1ccccc1`, the Activity in the data set on Rattus norvegicus [2] stood at 38%; in the data set with Rattus norvegicus [3] it was 95%; in the data set on Rattus norvegicus [4], 112%; in the data set on Rattus norvegicus [5], 72%; in the data set on Rattus norvegicus [6] it was 108%; in the data set on Rattus norvegicus [7], 40%.
Regarding `CC(C)c1ccc(-c2ccccc2C(=O)Nc2ccc3cc(C(=O)N[C@H](C(=O)N(C)Cc4ccc(F)cc4)c4ccccc4)ccc3n2)cc1`, the Activity in the data set on Rattus norvegicus [2] is reported as 11%; in the data set on Rattus norvegicus [3] it was 8%; in the data set on Rattus norvegicus [4], 70%; in the data set on Rattus norvegicus [5], 16%; in the data set with Rattus norvegicus [6] it was 91%; with Rattus norvegicus [7] it was 38%. For the same compound, the free fraction (fraction unbound) in data set [1] was 0.0011.
The compound `CNC(=O)[C@@H](NC(=O)c1ccc2nc(NC(=O)c3ccccc3-c3ccc(OC(C)C)cc3)ccc2c1)c1ccccc1` registered a fraction unbound in data set [1] of 0.16.
The same measure, in the same setting: the value for `CC(C)(C)c1ccc(-c2ccccc2C(=O)Nc2ccc3cc(C(=O)N[C@H](C(=O)NCc4ccc(F)cc4)c4ccccc4)ccc3n2)cc1` was 0.0023.
Consider `Cc1ccc(-c2ccccc2C(=O)Nc2ccc3cc(C(=O)N[C@H](C(=O)N(C)Cc4ccc(F)cc4)c4ccccc4)ccc3n2)cc1`, for which the Activity came to 50% with Rattus norvegicus [2]; 117% with Rattus norvegicus [3]; 216% in the data set on Rattus norvegicus [4]; 43% in the data set with Rattus norvegicus [5]; 75% in the data set with Rattus norvegicus [6]; 38% in the data set on Rattus norvegicus [7]. The unbound share (fraction unbound) in data set [1] was determined as 0.0043.
In the case of `CC(C)(C(=O)O)c1ccc(-c2ccccc2C(=O)Nc2ccc3cc(C(=O)N[C@H](C(=O)NCc4ccc(F)cc4)c4ccccc4)ccc3n2)cc1`, the fraction unbound in data set [1] worked out at 0.0211.
Take `CC(Oc1ccc(-c2ccccc2C(=O)Nc2ccc3cc(C(=O)N[C@H](C(=O)N(C)Cc4ccc(F)cc4)c4ccccc4)ccc3n2)cc1)C(=O)O` (some centres not stated): in data set [1], the fraction unbound was determined as 0.022.
As to `CN(Cc1ccc(F)cc1)C(=O)[C@@H](NC(=O)c1ccc2nc(NC(=O)c3ccccc3-c3ccc(C(F)(F)F)cc3)ccc2c1)c1ccccc1`, the Activity in the data set on Rattus norvegicus [2] is given as 11%; with Rattus norvegicus [3] it was 8%; with Rattus norvegicus [4] it was 70%; with Rattus norvegicus [5] it was 88%; with Rattus norvegicus [6], 96%; with Rattus norvegicus [7], 43%. The compound also returned an unbound share (fraction unbound) in data set [1] of 0.0014.
For the compound `CN(Cc1ccc(F)cc1)C(=O)[C@@H](NC(=O)c1ccc2nc(NC(=O)c3ccccc3-c3ccc(O)cc3)ccc2c1)c1ccccc1`, the fraction unbound in data set [1] was 0.0095.
In data set [1], `CNC(=O)[C@@H](NC(=O)c1ccc2nc(NC(=O)c3ccccc3-c3ccc(C(C)(C)C)cc3)ccc2c1)c1ccccc1` returned a fraction unbound of 0.038.

In general, fraction unbound refers to free concentration divided by total concentration.
